Compound activity: PubChem BioAssay, SRMLSC
bCat KO growth: primary screen for growth suppressors in beta-catenin knockout HCT116 cells (colon tumor, human) | HCT116 beta-catenin knockout viability, CellTiter-Glo, 60 h; hits give low values | actives 1.5% (n = 140,000) | AID 818, 2007 | viability, % at 10 µM;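 active means viability at or under a set limit, the compound median less 4 SD, cut at about 6% in these data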;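 further: 0% = Hyamine 1622 control at 20 µM and 100% = untreated cell control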
HCT116 PTEN-null: growth suppression of PTEN-null HCT116, primary screen, cell-based, CellTiter-Glo; HCT116 PTEN-null viability, 60 h; hits give low values; viability, % at 10 µM; actives 1.2% (n = 140,000);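 active means viability at or below a set limit, 4 SD under the median of all tested compounds, cut at about 3.7% in these data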;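 further: PTEN knockout HCT116 line with beta catenin targeted HCT116 as companion control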
Lung fibro prol: antiproliferative effect on LL 47 fibroblasts – human, LL 47 cells, CellTiter-Glo luminescence, primary screen; LL 47 human lung fibroblast viability, ATP luminescence; hits give low values; viability, % at 10 µM; actives 1.1% (n = 85,000);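 active means viability at or below 50% in the single dose screen; inactive means viability above 50%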;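 further: compound exposure lasted 72 h before the ATP readout; 100% = median luminescence of untreated cell-only wells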
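Signal: luminescent ATP detection, CellTiter-Glo; assay system: LL 47 human lung fibroblasts; input: 1,150 cells/well; incubation: overnight cell rest, 72 h compound treatment at 37 °C; measure: % viability versus median cells-only luminescence; medium: IMEM growth medium with 15% fetal bovine serum; dosing: compound addition at 0.1% DMSO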
HUVEC prolif 384: inhibitors of HUVEC proliferation, primary screen, cell-based, 384-well; CellTiter-Glo luminescence, 72 h; hits give low values; viability, % at 10 µM (by protocol); actives 1.1% (n = 86,000); AID 648, 2007;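 active means viability at or below 30%; inactive means viability above 30%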;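 further: 100% = median luminescence of DMSO-only cell control wells on each plate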
H69AR growth 86K: proliferation blockers of H69AR lung cancer cells, primary screen, cell-based, human, 86K library. viability, % at 10 µM. actives 6% (n = 85,000). H69AR lung tumor viability, ATP luminescence, 72 h; hits give low values. AID 598, 2007;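 active means viability at or below 40%; inactive means viability above 40%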;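 further: multidrug resistant small cell line overexpressing MRP-1 efflux transporter; 100% = mean luminescence of untreated control wells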
Active calls of the source: *; x = not tested or not shown. Shown is part of a subset that was picked to be rich in hits.

SMILES	bCat KO growth	HCT116 PTEN-null	Lung fibro prol	HUVEC prolif 384	H69AR growth 86K
CCOC(=O)C1CCN(C(c2cc3ccc(C)cc3[nH]c2=O)c2nnnn2C2CCCCC2)CC1 (stereo not drawn)	92	92	97	97	94
Cc1ccc(S(=O)(=O)Nc2ccnc3ccccc23)cc1	83	100	104	94	66
CCOC(=O)N1CCN(C(=O)c2ccc3c(=O)n(CCC4=CCCCC4)c(=S)[nH]c3c2)CC1	62	48	91	78	43
NC(=O)c1cc(-c2ccccc2)sc1NC(=O)CN1CCCCC1	48	47	x	x	x
Cc1ccc(-n2c(Cc3cccs3)nnc2SCC(=O)Nc2ccc(F)c(F)c2)cc1	78	80	4.0*	86	77
Cc1nc(SCC(=O)c2c(C)[nH]c3ccccc23)c2c(=O)n(C)c(=O)n(CC(C)C)c2n1	x	x	96	83	39*
CCCCN(C)CC(O)Cn1cc(/C=C/C(=O)c2cccs2)c2ccccc21 (stereo not drawn)	1.6*	1.6*	x	x	x
CCN(CC)c1ccc(NC2=C(Cl)C(=O)c3ccccc3C2=O)cc1	0.8*	0.5*	x	x	x
COc1ccccc1C(=O)Nc1cc(Cl)ccc1O	83	75	96	87	87
COc1ccc(N(CCCN2C(=O)c3cccc4cccc(c34)C2=O)C(=O)c2cccc(OC)c2)cc1	77	77	x	x	x
Cc1ccc(S(=O)(=O)CCSc2nc(C)cc(C(F)(F)F)c2C#N)cc1	30	29	106	63	1.6*
Cc1cc(=O)oc2cc(NC(=O)C3COc4ccccc4O3)ccc12 (stereo not drawn)	92	76	74	91	39*
N#Cc1cnn(-c2ncnc3sc(-c4ccccc4)cc23)c1N	88	89	96	74	36*
CCCCCCOc1ccc(/C(N)=N/O)cc1	96	83	92	80	35*
O=C(N/N=C\C=C\c1ccco1)c1cc(-c2ccc3ccccc3c2)n[nH]1	7	3.6*	x	x	x
CNS(=O)(=O)c1cc(NC(C)=O)c(C)cc1C	92	107	x	x	x
Cc1[nH][nH]c(=O)c1C(c1ccc(-c2ccc(Cl)cc2Cl)o1)c1c(C)[nH][nH]c1=O	93	89	x	x	x
CCOc1ccccc1NC(=O)CSc1nnnn1-c1ccc(C(=O)OC)cc1	62	80	103	88	63
Cc1c(C#N)c(N=CN(C)C)c(C(=O)c2ccccc2)n1-c1ccc(Br)cc1	60	63	82	88	20*
CCOCCCN1C(=O)C(O)=C(C(C)=O)C1c1cccs1 (stereo not drawn)	95	107	95	91	92
Oc1ccc(-c2[nH]ncc2-c2ccc(Cl)cc2)c(O)c1	76	67	88	56	99
Cc1nc2c(c(=O)n1CC1CCCO1)c1nc3ccccc3nc1n2Cc1ccc2c(c1)OCO2 (stereo not drawn)	x	x	81	53	40*
Cc1nc2c3c(-c4ccccc4)nc(N4CCOCC4)nc3nn2c(C)c1CCC(=O)O	x	x	94	84	97
O=C(COc1cccnc1[N+](=O)[O-])Nc1cccc(S(=O)(=O)N2CCCCC2)c1	83	87	x	x	x
COC(=O)/C=c1/s/c(=C(\C#N)C(=O)NCc2ccco2)n(-c2ccc(C)cc2)c1=O	89	96	104	96	100
SMILES	bCat KO growth	HCT116 PTEN-null	Lung fibro prol	HUVEC prolif 384	H69AR growth 86K
COc1ccc(C2C=C(c3ccc(Br)s3)Nc3ncnn32)cc1OC (stereo not drawn)	86	76	x	x	x
NC1=NS(=O)(=O)NC1c1cccc(Cl)c1 (stereo not drawn)	83	90	107	98	94
CCOC(=O)/C(N=Nc1ccc(F)cc1)=C(/O)c1ccc([N+](=O)[O-])cc1	74	x	x	x	x
O=C(ONc1ccc(N=NC(=O)c2ccccc2O)cc1)c1ccccc1	37	18	70	36	12*
O=C(NC1CCCCC1)c1sc(N2CCOCC2)nc1-c1ccccc1	70	64	x	x	x
COc1ccc(-n2ncc3c(NCc4ccco4)ncnc32)cc1	97	94	103	88	62
Cc1ccc(S(=O)(=O)N2CCN(C(=O)CSc3nc4ccccc4c(=O)[nH]3)CC2)c(C)c1	75	75	98	83	71
Cc1ccccc1-c1cc(-c2ccccc2O)n[nH]1	22	34	77	42	33*
COc1ccccc1OCCCCN1CCN(C(c2ccccc2)c2ccccc2)CC1	53	37	x	x	x
N#CCSc1nc2c(sc(=S)n2Cc2ccco2)c(=O)n1-c1ccc(F)cc1	23	22	74	88	40*
COc1ccccc1NC(=O)c1ccc(NC(=O)CSc2n[nH]c(N)n2)cc1	99	96	x	x	x
Cc1ccc2nc(/C(C#N)=C\c3ccc(N4CCOCC4)o3)[nH]c2c1	76	62	84	76	5.5*
Cc1ccc2[nH]c3c(c2c1)CN(C(=O)CN1c2ccc(F)cc2CCC1C)CC3 (stereo not drawn)	12	15	95	63	11*
N#CC1=C(N)Oc2cc(N)ccc2C1C1CC=CCC1 (stereo not drawn)	22	22	96	61	29*
COC(=O)[C@@]1(Cc2ccc(OC)cc2)[C@@H]2[C@@H](CC(=O)[C@H]2CC(=O)C(=O)N(C)C)CN1C(=O)c1ccccc1	57	74	x	x	x
Cc1ccccc1C(=O)N1CCC(C(=O)Nc2ccc3c(c2)OCO3)CC1	95	96	x	x	x
O=C([C@H](Cc1ccccc1)NS(=O)(=O)c1ccc(Cl)cc1)N1CC[C@@]2(O)CCCC[C@H]2C1	68	48	102	82	46
Cn1c(C(=O)NCCCN2CCN(c3ccccc3F)CC2)cc2c(=O)n(C)c3ccccc3c21	1.7*	4	43*	42	28*
CCCCCCC1CCC(C(=O)Nn2c(C)nc3ccccc3c2=O)CC1 (stereo not drawn)	62	65	98	113	35*
CCCC(=O)Nc1nc2ccc(S(=O)(=O)N3CCCCC3)cc2s1	33	32	48*	54	20*
CNC(=O)N(C1=NCC(C)S1)c1ccc(F)cc1F (stereo not drawn)	87	92	92	76	87
Cc1cc(C(C)(C)C)oc1C(=O)N(CC(=O)NC1CCCC1)Cc1ccccc1Cl	51	59	x	x	x
Cc1nc(NCc2ccco2)c2c3c(sc2n1)CCC3	59	60	62	21*	47
CCCCCCc1cc2cc(C(=O)Nc3ccccc3OC)c(=O)oc2cc1O	62	83	x	x	x
Cc1cc(NC(=O)CSc2nnc(-c3ccc4c(c3)OCCO4)o2)no1	92	99	98	99	2.4*
O=C(N/N=C/c1ccc([N+](=O)[O-])s1)c1cccc(Br)c1	7	4	2.6*	30	39*
c1coc(CN(Cc2ccco2)c2ncnc3c2oc2ccccc23)c1	28	21	84	56	22*
COc1ccc(-c2csc3ncnc(NCCN4CCOCC4)c23)cc1	57	39	64	47	21*
